Measured values collected from several papers.
Each line is one published result; the experiments were not run side by side.

| SMILES | target or system | test | test system | setting | measurement | result |
| --- | --- | --- | --- | --- | --- | --- |
| O=C(CO/N=c1\cc2n(-c3ccc(Cl)cc3)c3ccccc3nc-2cc1Nc1ccc(Cl)cc1)NCc1ccc2c(c1)CCO2 | Neisseria gonorrhoeae | microbial growth | ATCC49226 | – | MIC | 15 µM |
| Cc1c(Cc2ccccc2)c(=O)oc2c(C)c(OCC(=O)NN=Cc3ccc(Cl)cc3)ccc12 | MDA-MB-231 | cell growth or viability, MTT | – | 250 µg/mL | viability | 21.2% |
| COc1ccc(COC[C@@](O)(CNCc2ccc(F)cc2)[C@@H]2CC[C@@H](C)C[C@H]2OCc2ccc(OC)cc2)cc1 | MDA-MB-231 | cell growth or viability, MTT | – | 10 µM, 72 h | inhibition | 91.7% |
| Cc1c(Cc2ccccc2)c(=O)oc2c(C)c(OCC(=O)NN=Cc3ccccc3)ccc12 | MDA-MB-231 | cell growth or viability, MTT | – | 62.5 µg/mL | viability | 17.6% |
| O/N=c1\cc2n(-c3ccc(Cl)cc3)c3ccccc3nc-2cc1Nc1ccc(Cl)cc1 | Neisseria gonorrhoeae | microbial growth | ATCC49226 | – | MIC | 0.03 µM |
| CCOc1ccc2c(C)c(CC)c(=O)oc2c1C | MDA-MB-231 | cell growth or viability, MTT | – | 31.25 µg/mL | viability | 100% |
| O=C1C(Br)=C(Br)C(=O)c2ccccc21 | Lodderomyces parapsilosis | microbial growth, broth dilution | ATCC22019 | 24 h | MIC | < 1.56 µg/mL |
| C[C@@H]1CC[C@@H]([C@](C)(O)CNCc2cccc3ccccc23)[C@H](OCc2ccccc2)C1 | MDA-MB-231 | cell growth or viability, MTT | – | 30 µM, 72 h | inhibition | 61% |
| Cc1c(Cc2ccccc2)c(=O)oc2c(C)c(OCC(=O)NN=Cc3ccc([N+](=O)[O-])cc3)ccc12 | MDA-MB-231 | cell growth or viability, MTT | – | 31.25 µg/mL | viability | 37.2% |
| COc1ccc(COC[C@@](O)(CNCc2ccccc2)[C@@H]2CC[C@@H](C)C[C@H]2OCc2ccc(OC)cc2)cc1 | MDA-MB-231 | cell growth or viability, MTT | – | 30 µM, 72 h | inhibition | 101% |
| CC(C)/N=c1\cc2n(-c3ccc(Cl)cc3)c3ccccc3nc-2cc1Nc1ccc(Cl)cc1 | Neisseria gonorrhoeae | microbial growth | ATCC49226 | – | MIC | 0.94 µM |
| C[C@@H]1CC[C@@H]([C@](O)(CNCc2cccc3ccccc23)COCc2ccccc2)[C@H](OCc2ccccc2)C1 | MDA-MB-231 | cell growth or viability, MTT | – | 30 µM, 72 h | inhibition | 98% |
| O=C(O)CNC(=O)CO/N=c1\cc2n(-c3ccc(Cl)cc3)c3ccccc3nc-2cc1Nc1ccc(Cl)cc1 | Neisseria gonorrhoeae | microbial growth | ATCC49226 | – | MIC | 1.88 µM |
| CC(=NNC(=O)COc1ccc2c(C)c(Cc3ccccc3)c(=O)oc2c1C)c1ccc(Br)cc1 | MDA-MB-231 | cell growth or viability, MTT | – | 500 µg/mL | viability | 19.9% |
| C[C@@H]1CC[C@@H]([C@](O)(CNCc2ccc(F)cc2)COCc2ccc(F)cc2)[C@H](OCc2ccc(F)cc2)C1 | MDA-MB-231 | cell growth or viability, MTT | – | 10 µM, 72 h | inhibition | 88.9% |
